ChEMBL document CHEMBL1158342, “Synthesis and biological activity evaluation of 1H-benzimidazoles via mammalian DNA topoisomerase I and cytostaticity assays” (Eur J Med Chem, 2009)
Activity calls are given as the source filed them. No cut-off for these calls is given here.

Tests used:
Bos taurus [1] = species: Bos taurus; assay: Inhibition of calf thymus DNA topoisomerase 1-mediated relaxation of supercoiled pBR322 plasmid DNA by agarose gel electrophoresis
In short: (§1)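 Reaction contained 1 unit calf thymus topo I and supercoiled pBR322 in 35 mM Tris-HCl pH 8.0, 72 mM KCl, 5 mM MgCl2, 5 mM DTT, 5 mM spermidine and 0.1% BSA, with or without compound, at 37 °C. Products were run on 1% agarose in TBE at 5 V/cm, stained with ethidium bromide and photographed under UV. Supercoiled and relaxed bands were quantified from gel images.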

Bos taurus [2] = species: Bos taurus; assay: Inhibition of calf thymus DNA topoisomerase 1-mediated relaxation of supercoiled pBR322 plasmid DNA at 1 ug/ml by agarose gel electrophoresis; in short: as §1
A-431 = assay: Cytotoxicity against human A431 cells after 72 hrs by MTT assay; assay type: functional, cell-based; conditions: A-431, 72 h
In short: (§2)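 Cells seeded at 5000/well and left to attach overnight, then given fresh medium containing compound over […] and incubated 72 h. Viability read by MTT: 4 h contact, crystals dissolved in DMSO over 60 min of shaking, absorbance at 545 nm. Untreated wells served as controls; DMSO at most 0.3%. Two plates with at least five parallel wells each; IC50 from fitted dose–response curves.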

HeLa = assay: Cytotoxicity against human HeLa cells after 72 hrs by MTT assay; assay type: functional, cell-based; in short: as §2
MCF7 = assay: Cytotoxicity against human MCF7 cells after 72 hrs by MTT assay; assay type: functional, cell-based; conditions: MCF7, 72 h; in short: as §2

| Structure (SMILES) | inhibition (Bos taurus [1]) | inhibition (Bos taurus [2]) | IC50 (A-431) [µM] | IC50 (HeLa) [µM] | IC50 (MCF7) [µM] |
| --- | --- | --- | --- | --- | --- |
| Clc1ccc2[nH]c(-c3ccccc3OCCN3CCCCC3)nc2c1 | Dose-dependent effect | inactive | – | – | – |
| c1ccc(-c2nc3ccccc3[nH]2)c(OCCN2CCCCC2)c1 | Dose-dependent effect | inactive | – | – | – |
| c1ccc(-c2nc3ccccc3[nH]2)c(OCCN2CCOCC2)c1 | Dose-dependent effect | inactive | – | – | – |
| Clc1ccc2[nH]c(-c3ccccc3OCCN3CCOCC3)nc2c1 | Dose-dependent effect | inactive | – | – | – |
| Oc1ccccc1-c1nc2cc(Cl)ccc2[nH]1 | Dose-dependent effect | 99% | 6.16 | 6.04 | 6.94 |
| Clc1ccc2[nH]c(-c3ccccc3OCCN3CCCC3)nc2c1 | Dose-dependent effect | inactive | – | – | – |
| CCN(CC)CCOc1ccccc1-c1nc2cc(Cl)ccc2[nH]1 | Dose-dependent effect | inactive | – | – | – |
| COc1cccc2c1C(=O)c1c(O)c3c(c(O)c1C2=O)C[C@@](O)(C(=O)CO)C[C@@H]3O[C@H]1C[C@H](N)[C@H](O)[C@H](C)O1 [DOXORUBICIN] | – | – | 0.19 | 0.16 | 0.31 |
| c1ccc(-c2nc3ccccc3[nH]2)c(OCCN2CCCC2)c1 | Dose-dependent effect | 90.2% | > 30 | 19.8 | > 30 |
| Oc1ccccc1-c1nc2ccccc2[nH]1 | Dose-dependent effect | 95.4% | > 30 | 26.4 | 16 |
